This is a sample that favours compounds with a hit; in the whole collection about 3.5% have one here.
MrgX1 allo act: human MrgX1 positive allosteric modulation, primary screen | B-score at 10 µM | actives 0.63% (n = 310,000) | AID 588675 | Q96LB2 | MrgX1-HEK293, Fluo-4 calcium flux, FDSS; active compounds read high;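 active means plate-corrected calcium response at least 3 library SD above typical, normal starting fluorescence, not activating the receptor alone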;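 further: compound read alongside a low EC10 to EC30 dose of BAM8-22 agonist; peak minus trough fluorescence over baseline measured at the second addition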
Target sequence (Q96LB2 whole entry, looked up): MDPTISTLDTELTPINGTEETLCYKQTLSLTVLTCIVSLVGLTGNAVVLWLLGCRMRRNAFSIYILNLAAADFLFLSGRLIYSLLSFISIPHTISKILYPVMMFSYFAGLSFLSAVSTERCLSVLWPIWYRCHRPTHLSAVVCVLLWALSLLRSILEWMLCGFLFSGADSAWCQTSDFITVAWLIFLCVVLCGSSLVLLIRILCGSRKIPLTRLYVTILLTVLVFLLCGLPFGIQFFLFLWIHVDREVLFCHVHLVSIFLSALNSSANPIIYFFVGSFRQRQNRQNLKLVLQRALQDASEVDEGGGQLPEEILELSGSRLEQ
RGS4 inh: human RGS4 inhibition; P49798; B-score at 10 µM; actives 0.45% (n = 310,000); HEK293 M3R/RGS4 inducible, Fluo-4 calcium flux; active compounds read high; triggered by carbachol at its EC20;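 active means B-score, a plate-corrected calcium signal, over three deviations above library mean, with baseline fluorescence within five deviations of library mean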;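 further: RGS4 expression induced by doxycycline in cells with stable M3 receptor; B-score is computed from the integrated fluorescence ratio over baseline after carbachol; higher B-score means a larger calcium signal and so more RGS4 inhibition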
Target sequence (P49798 whole entry, looked up): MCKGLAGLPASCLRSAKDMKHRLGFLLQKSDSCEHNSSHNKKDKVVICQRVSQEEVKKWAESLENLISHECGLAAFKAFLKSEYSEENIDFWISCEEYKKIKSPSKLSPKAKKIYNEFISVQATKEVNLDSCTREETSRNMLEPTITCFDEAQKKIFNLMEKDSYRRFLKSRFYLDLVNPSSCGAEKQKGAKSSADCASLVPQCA
MrgX1 antagonist: blocks BAM8-22 activation of human MrgX1 receptor | MRGX1-HEK293 calcium flux, Fluo-4, BAM8-22 antagonism; active compounds read low | B-score at 10 µM | actives 1.3% (n = 310,000);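 active means calcium-response B-score plate-corrected more than 3 library SD below zero, starting fluorescence within 5 deviations, no agonist response on first addition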;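 further: peak minus trough fluorescence over baseline after final BAM8-22 challenge near maximal dose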
RGS4 act: potentiators or activators of RGS4. HEK293 M3R/inducible RGS4, carbachol calcium flux Fluo4; active compounds read low. B-score at 10 µM. actives 0.92% (n = 310,000). AID 463111;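 active means B-score of the integrated calcium signal more than 4 SD below the library mean, with starting fluorescence not abnormally high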;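 further: negative B-score means reduced calcium response which marks RGS4 activation or potentiation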
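Test system: HEK293 cells with stable M3R and inducible RGS4; also added: carbachol at ECmax as muscarinic agonist stimulus; schedule: dye loading 30 min 37 °C, buffer rest 30 min RT; technique: kinetic calcium fluorescence imaging with Fluo4-AM dye, 2 µM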
MrgX1 ag: activates human MrgX1 receptor signaling; MrgX1-HEK293 cells, Fluo-4 calcium fluorescence, agonist mode; active compounds read high; AID 588627; B-score at 10 µM; Q96LB2; actives 0.44% (n = 310,000);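 active means calcium response B-score plate-corrected fluorescence ratio at least 3 library SD, with starting fluorescence B-score inside 5 SD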
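times = overnight plating, then 30 min 37 °C plus 30 min room-temperature dye loading | assay system = stable human MrgX1 HEK293 cell line | input = fifteen thousand cells per well | signal = kinetic calcium dye fluorescence, Fluo-4 NW | dosing = compound delivered in addition one of three | read-out = B-scored fluorescence response ratio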
MrgX1 antag conf: confirmation of human MrgX1 receptor antagonists; AID 602420; shares compounds with MrgX1 antagonist; remaining BAM8-22 calcium response % of control (active compounds read low), % at 10 µM; MrgX1-HEK293, BAM8-22 calcium flux, Fluo-4; active compounds read low; actives 19% (n = 2,300);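 active means remaining agonist calcium response no higher than 100% minus 3 SD of agonist-only control wells, with starting fluorescence near control levels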;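 further: agonist BAM8-22 given at a near maximal EC90 to ECmax level; peak minus minimum fluorescence divided by baseline after agonist addition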
HEK293 Ca flux: MrgX1 antagonist counter-screen hit in parental HEK293 cells. shares compounds with MrgX1 antagonist. Fluo-4 calcium fluorescence, FDSS. fluorescence ratio F(max-min)/F0 at 10 µM. actives 2% (n = 4,000). AID 624111;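 active means duplicate-averaged calcium fluorescence ratio at least three times the standard deviation of buffer wells, a nonspecific response in parental cells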
HEK293 Ca counter: counter-screen for MrgX1 allosteric activators: effect in parental HEK293 cells; fluorescence ratio F(max-min)/F0 at 10 µM; parental HEK293 calcium flux, Fluo-4 fluorescence ratio; active compounds read high; AID 624114; actives 0.4% (n = 4,000); shares compounds with MrgX1 antagonist;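 active means calcium fluorescence ratio, averaged over duplicates, at least 3 SD of the buffer-well ratio, meaning a nonspecific response in receptor-free cells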;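 further: untransfected parental HEK293 lacking MrgX1 used as counterscreen for MrgX1 allosteric activators; fluorescence change taken during the second addition on a kinetic imager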
HEK293 Ca cntr2: MrgX1 activator counter-screen hit in parental HEK293 cells; AID 624115; Fluo-4 calcium fluorescence (FDSS); active compounds read high; shares compounds with MrgX1 antagonist; actives 8.7% (n = 4,000); fluorescence ratio F(max-min)/F0 at 10 µM;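 active means calcium fluorescence ratio at least three times the spread of buffer wells, meaning a non-specific response in parental cells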
* marks the source's active call; other numbers are inactive results; i = inactive; x = no result given.

SMILES | MrgX1 allo act | RGS4 inh | MrgX1 antagonist | RGS4 act | MrgX1 ag | MrgX1 antag conf | HEK293 Ca flux | HEK293 Ca counter | HEK293 Ca cntr2
CCOC(=O)C1=C(C)Nc2nc(C)nn2C1c1ccc(OC)c(OC)c1 (centres undefined) | i | i | -6.7* | i | i | i | i | i | i
Cc1cccc(/C(N)=N/OC(=O)COc2ccc(Cl)cc2)c1 | i | i | i | i | i | x | x | x | x
CC(NC(=O)CSc1nc2ccc(N)cc2s1)c1ccccc1 (centres undefined) | i | i | -5.5* | i | i | i | i | i | i
CC(C)Oc1ccc(C(=O)NCc2ccco2)cc1 | i | i | -5.9* | i | i | i | i | i | i
CCC(CO)n1c(=S)[nH]c2cc(OC)c(OC)cc2c1=O (centres undefined) | i | i | -4.6* | i | i | i | i | i | i
CC1CCN(C(=O)C2CCC(CNS(=O)(=O)c3cccc4cccnc34)CC2)CC1 (centres undefined) | i | i | -5.3* | i | i | i | i | i | i
COc1cc(/C=C2/C(=O)NN(c3ccc(C)c(Cl)c3)C2=O)cc([N+](=O)[O-])c1O | i | i | i | i | i | x | x | x | x
CC(C)CCN(C(=O)CCSc1ccc(F)cc1)c1c(N)n(Cc2ccccc2)c(=O)[nH]c1=O | i | i | i | i | i | x | x | x | x
O=C(Nc1ccc2cn[nH]c2c1)c1c(Cl)cccc1Cl | i | i | i | i | i | x | x | x | x
CCCCn1c(N)c(N(CC(C)C)C(=O)c2ccc(Br)s2)c(=O)[nH]c1=O | i | i | i | i | i | x | x | x | x
CSc1cccc(NC(=S)N(CCC(C)C)C2CCN(C(C)C)CC2)c1 | i | i | -6.3* | i | i | i | i | i | i
O=C(CSc1nccc(=O)[nH]1)NCc1ccc(Cl)cc1 | i | i | i | i | i | x | x | x | x
Cc1ccc(S(=O)(=O)/N=C(/c2ccc(F)cc2)N(C)C)cc1 | i | i | i | i | i | x | x | x | x
COc1ccc(Cl)cc1S(=O)(=O)NCc1cccnc1 | i | i | -5.7* | i | i | i | i | i | i
CCC(=O)N1CCN(c2ccc(NC(=O)COc3ccc(C)cc3C)cc2)CC1 | i | i | i | i | i | x | x | x | x
Cc1cccc[n+]1CCCCCCCCCC[n+]1ccccc1C | i | i | i | i | i | x | x | x | x
CC(C)c1ccc(C(C)NCCS(=O)(=O)c2ccc(Cl)cc2)cc1 (centres undefined) | i | i | i | i | i | x | x | x | x
O=C1CC(=O)N(CCc2ccccc2)C(=O)N1CCc1ccccc1 | i | i | -11* | i | i | 79%* | i | i | i
O=S(=O)(c1ccc(N2CCOCC2)cc1)N1CCOCC1 | i | i | -4.9* | i | i | i | i | i | i
CCOC(=O)C1=C(C)NC(=O)NC1c1ccc(-c2ccc(Cl)cc2)o1 (centres undefined) | i | i | i | i | i | x | x | x | x
CN(C)C1C(=O)c2ccccc2C1=O | i | i | -5* | i | i | i | i | i | i
CNCc1ccccc1OCC(=O)Nc1ccccc1 | i | i | -4.6* | i | i | i | i | i | i

Screening data from PubChem.
